The structures appear in SMILES notation. Residue numbers refer to the chain shown, from its start.

One molecule from ChEMBL document CHEMBL4177770, “Discovery of MK-6169, a Potent Pan-Genotype Hepatitis C Virus NS5A Inhibitor with Optimized Activity against Common Resistance-Associated Substitutions” (J Med Chem, 2018) can be followed below.

Data set [1] deals with Hepatitis C virus subtype 1a. The data set is described as follows: Resistance ratio of EC90 for NS5A Y93H mutant in HCV genotype 1a infected in HuH7 replicon cells to EC90 for NS5A in HCV genotype 1a infected in HuH7 replicon cells. The data set is classed as cell-based. A general note: A replicon is a self-replicating genome or part of one, used to study replication in cells.

Data set [2] is described as follows: Tmax in Wistar Han rat at 10 mg/kg, po by LC/MS method. The data set is classed as ADME, organism-based. The note with it: in vivo. An outline of the steps: (§1)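 Male Wistar Han rats, two per dosing group, dosed orally at 10 mg/kg in 10% TWEEN. Plasma was separated from collected blood by centrifugation and analysed by LC/MS.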
Data set [3] deals with Hepatitis C virus subtype 1a. Kind of data set: Resistance ratio of EC90 for NS5A Q30R mutant in HCV genotype 1a infected in HuH7 replicon cells to EC90 for NS5A in HCV genotype 1a infected in HuH7 replicon cells. The data set is classed as cell-based.
Data set [4] is described as follows: AUC in Wistar Han rat at 100 mg/kg, po by LC/MS method. It counts as ADME, organism-based. Particulars: in vivo. An outline of the steps:
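Single rising oral dose study in fed male Wistar Han rats, dosed PO in 10% TWEEN at the indicated doses. Plasma was obtained by centrifuging the blood, and compound levels were determined by LC/MS.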

The target in data set [5] is T1, Nonstructural protein 5A (Hepatitis C virus) (UniProt Q5L478).
T1 sequence (whole entry): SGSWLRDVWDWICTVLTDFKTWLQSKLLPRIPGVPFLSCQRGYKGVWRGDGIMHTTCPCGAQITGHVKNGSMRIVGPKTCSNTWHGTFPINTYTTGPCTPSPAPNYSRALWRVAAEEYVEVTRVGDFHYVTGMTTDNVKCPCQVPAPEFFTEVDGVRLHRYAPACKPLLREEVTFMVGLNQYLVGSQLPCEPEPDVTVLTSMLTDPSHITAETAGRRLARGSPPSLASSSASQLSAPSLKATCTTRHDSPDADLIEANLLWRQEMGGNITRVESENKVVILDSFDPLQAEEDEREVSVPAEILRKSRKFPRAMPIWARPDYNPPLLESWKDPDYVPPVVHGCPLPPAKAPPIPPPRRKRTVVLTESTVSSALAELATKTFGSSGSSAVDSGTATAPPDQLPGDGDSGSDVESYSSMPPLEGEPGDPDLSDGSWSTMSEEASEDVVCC
The data set is described as follows: Inhibition of NS5A L31I mutant in HCV genotype 1b infected in HuH7 replicon cells assessed as decrease in viral replication after 3 days by RT-PCR method. The note with it: Hepatitis C virus subtype 1b. The data set is classed as cell-based.

Data set [6] is described as follows: Resistance ratio of EC90 for NS5A L31M mutant in HCV genotype 1b infected in HuH7 replicon cells to EC90 for NS5A in HCV genotype 1a infected in HuH7 replicon cells. It counts as cell-based.
Data set [7] can be described thus: Resistance ratio of EC90 for NS5A A92K mutant in HCV genotype 1b infected in HuH7 replicon cells to EC90 for NS5A in HCV genotype 1a infected in HuH7 replicon cells. The data set is classed as cell-based.
The target of data set [8] is T1, Nonstructural protein 5A (Hepatitis C virus). Kind of data set: Inhibition of NS5A M28T mutant in HCV genotype 1a infected in HuH7 replicon cells assessed as decrease in viral replication after 3 days by RT-PCR method. It counts as cell-based. Particulars: Hepatitis C virus subtype 1a.
Data set [9] is described as follows: Resistance ratio of EC90 for NS5A A92T mutant in HCV genotype 1b infected in HuH7 replicon cells to EC90 for NS5A in HCV genotype 1a infected in HuH7 replicon cells. It counts as cell-based.
Data set [10] can be described thus: Resistance ratio of EC90 for NS5A L31I mutant in HCV genotype 1b infected in HuH7 replicon cells to EC90 for NS5A in HCV genotype 1a infected in HuH7 replicon cells. The data set is classed as cell-based.
The nature of data set [11]: Resistance ratio of EC90 for NS5A L28M/Y93H double mutant in HCV genotype 1b infected in HuH7 replicon cells to EC90 for NS5A in HCV genotype 1a infected in HuH7 replicon cells. The data set is classed as cell-based.
Data set [12] addresses T1, Nonstructural protein 5A (Hepatitis C virus). The data set is described as follows: Inhibition of NS5A F28L mutant in HCV genotype 2a infected in HuH7 replicon cells assessed as decrease in viral replication after 3 days by RT-PCR method. Particulars: Hepatitis C virus subtype 2a. The data set is classed as cell-based.
Data set [13] shares this target. Kind of data set: Inhibition of NS5A L31M mutant in HCV genotype 2b infected in HuH7 replicon cells assessed as decrease in viral replication after 3 days by RT-PCR method. It counts as cell-based. The note with it: Hepatitis C virus subtype 2b.
Data set [14] has the same target. Kind of data set: Inhibition of NS5A L31M mutant in HCV genotype 2a infected in HuH7 replicon cells assessed as decrease in viral replication after 3 days by RT-PCR method. It counts as cell-based. The note with it: Hepatitis C virus subtype 2a.
A short description of data set [15]: Oral bioavailability in Wistar Han rat at 10 mg/kg by LC/MS method. The note with it: in vivo. It counts as ADME, organism-based. An outline of the steps: as §1
The test system of data set [16] is T2, Nonstructural protein 5A (Hepatitis C virus), Q5L478 [L28M,Y93H].
T2 sequence (whole entry): T1 sequence (whole entry) with L28M, Y93H
Kind of data set: Inhibition of NS5A L28M/Y93H double mutant in HCV genotype 1b infected in HuH7 replicon cells assessed as decrease in viral replication after 3 days by RT-PCR method. The data set is classed as cell-based. The note with it: Hepatitis C virus subtype 1b.

Data set [17] deals with Hepatitis C virus subtype 1a. Kind of data set: Resistance ratio of EC90 for NS5A L31M/Y93C double mutant in HCV genotype 1a infected in HuH7 replicon cells to EC90 for NS5A in HCV genotype 1a infected in HuH7 replicon cells. It counts as cell-based.
A short description of data set [18]: Half life in Wistar Han rat at 2 mg/kg, iv by LC/MS method. Particulars: in vivo. It counts as ADME, organism-based. The essentials: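 Male Wistar Han rats, two per group, dosed IV at 2 mg/kg in 60% PEG200. Plasma was obtained by centrifuging the blood, and compound concentrations were measured by LC/MS.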
The nature of data set [19]: Resistance ratio of EC90 for NS5A L31M/Y93H double mutant in HCV genotype 1b infected in HuH7 replicon cells to EC90 for NS5A in HCV genotype 1a infected in HuH7 replicon cells. The data set is classed as cell-based.
A short description of data set [20]: Resistance ratio of EC90 for NS5A F28L mutant in HCV genotype 2a infected in HuH7 replicon cells to EC90 for NS5A in HCV genotype 1a infected in HuH7 replicon cells. It counts as cell-based.
The target of data set [21] is T1, Nonstructural protein 5A (Hepatitis C virus). Kind of data set: Inhibition of NS5A D168Y mutant in HCV genotype 1b infected in HuH7 replicon cells assessed as decrease in viral replication after 3 days by RT-PCR method. The data set is classed as cell-based. Particulars: Hepatitis C virus subtype 1b.

`COC(=O)N[C@H](C(=O)N1CCC[C@H]1c1ncc(-c2cc(F)c3c(c2)O[C@@H](c2ccc(C4CC4)s2)n2c-3cc3cc(-c4cnc([C@@H]5CCCN5C(=O)[C@@H](NC(=O)OC)[C@@H]5CCOC(C)(C)C5)[nH]4)ccc32)[nH]1)C(C)C`: the Ratio in data set [1] is 8; in data set [3] it was 28; in data set [6], under 1; in data set [7] it was 6; in data set [9] it was 1; in data set [10], 5. In addition, the Ratio is 15 in data set [11], 43 in [17], 45 in data set [19] and under 1 in [20]. The time to peak (Tmax) (in general, the time at which the peak concentration occurs) in data set [2] is 3 h. Further, the area under the curve (AUC) (in general, concentration integrated over time) in data set [4] is 7.82 µM·h. Further, the EC90 (as a rule, the concentration needed for an effect of 90%) was 0.021 nM in data set [5]; 0.002 nM in data set [8]; 0.0005 nM in data set [12]; 0.018 nM in [13]; 0.025 nM in data set [14]; 0.065 nM in data set [16]. Further, the EC90 in [21] turned out to be 0.0018 nM. For the same molecule, the bioavailability (usually dose-corrected exposure relative to a reference, in per cent) in [15] stood at 6.6%. In data set [18], the half-life (in general, how long it takes for the measured level to halve) is 5.4 h.
